Data as given in ChEMBL document CHEMBL5038602, “Potent Lys Patch-Containing Stapled Peptides Targeting PCSK9” (J Med Chem, 2021).
Positions of bridges follow the written chain, without caps; N, C: chain ends. Residues, ends and D or L forms follow the SMILES beside them.

How the values were obtained:
[1] = target: Proprotein convertase subtilisin/kexin type 9 (Homo sapiens, UniProt Q8NBP7); experiment: Binding affinity to human PCSK9 by surface plasmon resonance
In short: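 Recombinant human His-tagged PCSK9 (Gln31–Gln692, HEK293-expressed) at 14 µg/mL amine-coupled onto Ni-NTA chip, ~1000–4000 RU. Buffer 25 mM Tris-HCl, 5 mM CaCl2, 100 mM NaCl, 0.01% P20, pH 7.5, 5% DMSO in running buffer. 25°C. Double-referenced sensorgrams; KD from steady-state equilibrium responses fit to a 4-parameter model, or kinetics fit 1:1.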

[2] = Reversal of LDL uptake in human HepG2 cells at 10 uM for 2 hrs preincubation with PCSK9 followed by LDL addition and measured after 4 hrs by fluorimetry method relative to control; type: functional; conditions: time 6 hrs
In short: (§1)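 HepG2 cells seeded 40000/well, serum-starved 24 h in DMEM with 5% LPDS. Human His-PCSK9 (20–50 nM) preincubated 30–60 min at room temperature ± compounds (10 µM to 0.0001 µM, 0.1% DMSO). Cells then exposed 2 h at 37°C. LDL-BODIPY added to 10 µg/mL final for 4 h. Fluorescence read at ex 480/em 520 nm. Expressed as % maximal LDL-BODIPY incorporation; EC50 by non-linear fit.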

[3] = Reversal of LDL uptake in human HepG2 cells for 2 hrs preincubation with PCSK9 followed by LDL addition and measured after 4 hrs by fluorimetry method relative to control; type: functional, cell-based; in short: as §1
[4] = Effect on mast cell degranulation in human LAD2 cells assessed as CCL3 release measured after 2 hrs by Luminex bead based assay; type: functional; conditions: for EC50: Homo sapiens, LAD2, 2 h; for Emax: time 2 hrs
In short: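 LAD2 human mast cells in StemPro 34 medium, 0.2×10^6 cells/well. Supernatant CCL3 quantified by Luminex magnetic bead kit.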

[5] = test system: HepG2; experiment: Cytotoxicity against human HepG2 cells assessed as reduction in cell viability at 0.4 to 10 uM for 48 hrs by SRB assay; type: toxicity, cell-based; conditions: hepg2, 48 h, dose 0.4-10 µM
In short: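 HepG2 cells seeded 2000/well 24 h before treatment. Compounds at 0.4, 1.1, 3.3 and 10 µM in DMEM, 48 h at 37°C. SRB staining 30 min at 37°C, dye dissolved in 10 mM Tris base, absorbance at 560 nm. Triplicate wells averaged and normalized to untreated cells.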

Chain of Proprotein convertase subtilisin/kexin type 9 (Q8NBP7 31-152 limits assumed): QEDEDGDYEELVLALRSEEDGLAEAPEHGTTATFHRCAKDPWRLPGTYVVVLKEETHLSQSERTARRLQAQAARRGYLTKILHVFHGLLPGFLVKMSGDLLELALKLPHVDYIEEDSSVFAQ
Chain of Proprotein convertase subtilisin/kexin type 9 (Q8NBP7 153-692 limits assumed): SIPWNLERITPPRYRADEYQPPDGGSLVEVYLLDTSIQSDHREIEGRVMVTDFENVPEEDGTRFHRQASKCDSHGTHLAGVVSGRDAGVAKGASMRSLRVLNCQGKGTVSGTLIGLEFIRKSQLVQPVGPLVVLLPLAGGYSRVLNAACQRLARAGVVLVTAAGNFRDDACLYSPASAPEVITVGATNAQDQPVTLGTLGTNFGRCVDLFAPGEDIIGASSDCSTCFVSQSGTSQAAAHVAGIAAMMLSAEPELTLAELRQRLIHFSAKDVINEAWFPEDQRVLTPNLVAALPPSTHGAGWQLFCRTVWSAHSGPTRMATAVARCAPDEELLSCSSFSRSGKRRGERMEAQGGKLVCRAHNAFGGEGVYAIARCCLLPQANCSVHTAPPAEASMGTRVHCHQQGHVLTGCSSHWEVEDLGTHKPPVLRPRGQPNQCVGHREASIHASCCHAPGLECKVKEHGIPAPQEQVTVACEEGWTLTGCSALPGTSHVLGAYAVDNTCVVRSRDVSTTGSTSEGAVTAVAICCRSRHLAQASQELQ

CC(=O)N[C@H](C(=O)N[C@H](C(=O)N[C@@H](Cc1ccccc1)C(=O)N[C@H](C(=O)N[C@@H](CO)C(=O)N[C@@H](Cc1c[nH]c2ccccc12)C(=O)N[C@@H](CCC(=O)O)C(=O)N[C@@H](CCC(=O)O)C(=O)N[C@@H](Cc1ccc(O)cc1)C(=O)N[C@@H](CC(C)C)C(=O)N[C@@H](CC(=O)O)C(=O)N[C@@H](Cc1c[nH]c2ccccc12)C(=O)N[C@H](C(N)=O)C(C)C)[C@@H](C)O)C(C)C)[C@@H](C)O
Kd [1]: 9700 nM
Activity [2]: 56.5%
EC50 [3]: 6000 nM
EC50 [4]: > 5000 nM
Emax [4]: 116.7 pg/mL
Activity [5]: Non-Toxic

CC(=O)N[C@@H](Cc1cnc[nH]1)C(=O)N[C@H](C(=O)N[C@@H](Cc1ccccc1)C(=O)N[C@@H](CCCCN)C(=O)N[C@@H](CO)C(=O)N[C@@H](Cc1c[nH]c2ccccc12)C(=O)N[C@H]1CCCCNC(=O)C[C@@H](C(=O)N[C@@H](Cc2c[nH]c3ccccc23)C(=O)N[C@H](C(=O)N[C@@H](CCCCN)C(=O)N[C@@H](CCCCN)C(=O)N[C@@H](CCCCN)C(=O)N[C@@H](CCCCN)C(=O)N[C@@H](CCCCN)C(=O)N[C@@H](CCCCN)C(N)=O)C(C)C)NC(=O)[C@H](CC(C)C)NC(=O)[C@H](Cc2ccc(O)cc2)NC(=O)[C@H](CCC(=O)O)NC1=O)C(C)C (Ac-HVFKSWKEYLDWVKKKKKK-NH2; lactam 7-11)
Kd [1]: 6 nM
EC50 [3]: 175 nM
EC50 [4]: 2200 nM
Emax [4]: 1483.2 pg/mL
Activity [5]: Non-Toxic
